Data from ChEMBL document CHEMBL1122603, “2-Acetylpyridine thiosemicarbazones. 9. Derivatives of 2-acetylpyridine 1-oxide as potential antimalarial agents” (1984).
≈ marks a conversion by molar mass, not a printed value.

Key:
Mus musculus [1] = experiment: In vivo antimalarial activity against Plasmodium berghei in the mice (Mus musculus) at 320 mg/kg dosage; C=cure; assay type: functional, organism-based; set-up: dose 320 mg/kg
Procedure, shortened: (§1)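 Mortality-based mouse test against the drug-sensitive P. berghei strain KBG 173, run at the Leo Rane Laboratory. Groups of five mice per dose level were scored for cures and for toxic deaths.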

Plasmodium berghei [2] = experiment: Increase in mean survival time in Plasmodium berghei inoculated mice (Mus musculus) following 160 mg/kg administration; assay type: functional
Plasmodium berghei [3] = experiment: Increase in mean survival time in Plasmodium berghei inoculated mice (Mus musculus) following 40 mg/kg administration; assay type: functional
Mus musculus [4] = experiment: In vivo antimalarial activity against Plasmodium berghei in the mice (Mus musculus) at 640 mg/kg dosage; C=cure; assay type: functional, organism-based; set-up: dose 640 mg/kg; procedure, shortened: as §1
Mus musculus [5] = experiment: In vivo antimalarial activity against Plasmodium berghei in the mice (Mus musculus) at 80 mg/kg dosage; assay type: functional; procedure, shortened: as §1
Mus musculus [6] = experiment: In vivo antimalarial activity against Plasmodium berghei in the mice (Mus musculus) at 320 mg/kg dosage; assay type: functional; procedure, shortened: as §1
Mus musculus [7] = experiment: In vivo antimalarial activity against Plasmodium berghei in the mice (Mus musculus) at 20 mg/kg dosage; assay type: functional; procedure, shortened: as §1
Mus musculus [8] = experiment: In vivo antimalarial activity against Plasmodium berghei in the mice (Mus musculus) at 640 mg/kg dosage; T= Toxicity; assay type: functional, organism-based; set-up: dose 640 mg/kg; procedure, shortened: as §1
Mus musculus [9] = experiment: In vivo antimalarial activity against Plasmodium berghei in the mice (Mus musculus) at 640 mg/kg dosage; assay type: functional; procedure, shortened: as §1
Plasmodium falciparum [10] = experiment: In vitro antimalarial potency against chloroquine-sensitive, pyrimethamine-resistant Plasmodium falciparum CAMP; assay type: functional; conditions: read-out: ID50 (the source's name)
Procedure, shortened: (§2)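 Semiautomated culture assay on P. falciparum. Stocks were 1 mg/mL in 1:1 DMSO/EtOH, diluted in culture medium as seven 2-fold steps over a 64-fold range, with chloroquine and mefloquine as plate controls. Plates ran 24 h at 37 °C under 5% O2/5% CO2/90% N2, then [G-3H]hypoxanthine was added for 18 h more. Harvested incorporation was read by scintillation counting as the viability index.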

Plasmodium falciparum [11] = experiment: In vitro antimalarial potency against multidrug-resistant Plasmodium falciparum Vietnam Smith strain; assay type: functional; conditions: read-out: ID50 (the source's name); procedure, shortened: as §2
Mus musculus [12] = experiment: In vivo antimalarial activity against Plasmodium berghei in the mice (Mus musculus) at 160 mg/kg dosage; C=cure; assay type: functional, organism-based; set-up: dose 160 mg/kg; procedure, shortened: as §1
Mus musculus [13] = experiment: In vivo antimalarial activity against Plasmodium berghei in the mice (Mus musculus) at 40 mg/kg dosage; assay type: functional; procedure, shortened: as §1
Mus musculus [14] = experiment: In vivo antimalarial activity against Plasmodium berghei in the mice (Mus musculus) at 320 mg/kg dosage; T= Toxicity; assay type: functional, organism-based; set-up: dose 320 mg/kg; procedure, shortened: as §1
Mus musculus [15] = experiment: In vivo antimalarial activity against Plasmodium berghei in the mice (Mus musculus) at 160 mg/kg dosage; assay type: functional; procedure, shortened: as §1
Mus musculus [16] = experiment: In vivo antimalarial activity against Plasmodium berghei in the mice (Mus musculus) at 80 mg/kg dosage; C=cure; assay type: functional, organism-based; set-up: dose 80 mg/kg; procedure, shortened: as §1

## C/C(=N\N=C(/S)N1CCCCC1)c1cccc[n+]1[O-]
Mus musculus [1]
  cure outcome: Cures
Plasmodium berghei [2]
  increase in mean survival time: 6.3 days
Plasmodium berghei [3]
  increase in mean survival time: 3.5 days
Mus musculus [4]
  cures (mice cured): Cures
Mus musculus [5]
  increase in mean survival time: 1.3 days

## CC(N/N=C(\S)N1CC2CCC(CC2)C1)c1cccc[n+]1[O-] (stereo not drawn)
Mus musculus [6]
  increase in mean survival time: 2.5 days
Plasmodium berghei [2]
  increase in mean survival time: 0.9 days
Mus musculus [7]
  increase in mean survival time: -0.1 days
Plasmodium berghei [3]
  increase in mean survival time: -0.3 days
Mus musculus [4]
  cures (mice cured): Cures
Mus musculus [5]
  increase in mean survival time: 0.7 days

## C/C(=N\N=C(/S)N1CCN(C=O)CC1)c1cccc[n+]1[O-]
Mus musculus [8]
  increase in mean survival time: Toxic
Plasmodium berghei [2]
  increase in mean survival time: 0.3 days
Plasmodium berghei [3]
  increase in mean survival time: -0.3 days

## CC(N/N=C(\S)N1CCCCC1)c1cccc[n+]1[O-] (stereo not drawn)
Mus musculus [9]
  increase in mean survival time: 1.8 days
Plasmodium berghei [2]
  increase in mean survival time: 0.2 days
Plasmodium berghei [3]
  increase in mean survival time: 0.2 days

## C/C(=N\N=C(/S)N1CCCCC1C)c1cccc[n+]1[O-] (stereo not drawn)
Mus musculus [1]
  cure outcome: Cures
Plasmodium falciparum [10]
  IC50: 0.077 µg/mL (≈ 0.263 µM)
Plasmodium falciparum [11]
  IC50: 0.08 µg/mL (≈ 0.274 µM)
Mus musculus [12]
  increase in mean survival time: Cures
Plasmodium berghei [3]
  increase in mean survival time: 2.3 days
Mus musculus [4]
  cures (mice cured): Cures
Mus musculus [5]
  increase in mean survival time: 3.3 days

## CCOC(=O)N1CCN(/C(S)=N/NC(C)c2cccc[n+]2[O-])CC1 (stereo not drawn)
Mus musculus [9]
  increase in mean survival time: 9 days
Mus musculus [6]
  increase in mean survival time: 8 days
Plasmodium berghei [2]
  increase in mean survival time: 6.6 days
Plasmodium berghei [3]; 40 mg/kg
  increase in mean survival time: 1.2 days
Mus musculus [5]
  increase in mean survival time: 6 days

## 3-Aza-bicyclo[3.2.2]nonane-3-carbothioic acid [1-(1-oxy-pyridin-2-yl)-ethylidene]-hydrazide; compound with copper(I) chloride
Mus musculus [9]
  increase in mean survival time: 2.4 days
Plasmodium berghei [2]
  increase in mean survival time: 1.4 days
Plasmodium berghei [3]
  increase in mean survival time: -0.3 days

## C/C(=N\N=C(/S)N1CCCC1)c1cccc[n+]1[O-]
Mus musculus [9]
  increase in mean survival time: 5.9 days
Mus musculus [1]
  cure outcome: Cures
Plasmodium falciparum [10]
  IC50: 0.048 µg/mL (≈ 0.182 µM)
Plasmodium berghei [2]
  increase in mean survival time: 1.5 days
Plasmodium falciparum [11]
  IC50: 0.044 µg/mL (≈ 0.166 µM)
Plasmodium berghei [3]
  increase in mean survival time: 0.9 days
Mus musculus [5]
  increase in mean survival time: 1.1 days

## C/C(=N\N=C(/S)N1CCN(c2ccccn2)CC1)c1cccc[n+]1[O-]
Mus musculus [1]
  cure outcome: Cures
Plasmodium berghei [2]
  increase in mean survival time: 1.9 days
Plasmodium berghei [3]
  increase in mean survival time: 0.5 days
Mus musculus [4]
  cures (mice cured): Cures
Mus musculus [5]
  increase in mean survival time: 0.3 days

## CC(N/N=C(\S)N1CCCCCC1)c1cccc[n+]1[O-] (stereo not drawn)
Mus musculus [9]
  increase in mean survival time: 3.5 days
Mus musculus [6]
  increase in mean survival time: 1.6 days
Plasmodium berghei [2]
  increase in mean survival time: 0.8 days
Plasmodium berghei [3]
  increase in mean survival time: -0.2 days
Mus musculus [5]
  increase in mean survival time: 0.4 days

## C/C(=N\N=C(/S)N1CCC(C)CC1)c1cccc[n+]1[O-]
Mus musculus [6]
  increase in mean survival time: 4.2 days
Plasmodium falciparum [10]
  IC50: 0.074 µg/mL (≈ 0.253 µM)
Plasmodium berghei [2]
  increase in mean survival time: 2.3 days
Plasmodium falciparum [11]
  IC50: 0.073 µg/mL (≈ 0.25 µM)
Plasmodium berghei [3]
  increase in mean survival time: 0.6 days
Mus musculus [4]
  cures (mice cured): Cures
Mus musculus [5]
  increase in mean survival time: 2.2 days

## CC(N/N=C(\S)N1CCN(c2ccccn2)CC1)c1cccc[n+]1[O-] (stereo not drawn)
Mus musculus [9]
  increase in mean survival time: 3.4 days
Plasmodium berghei [2]
  increase in mean survival time: 0.2 days

## C/C(=N\N=C(/S)N1CCN(c2ccccc2)CC1)c1cccc[n+]1[O-]
Mus musculus [9]
  increase in mean survival time: 8.3 days
Mus musculus [6]
  increase in mean survival time: 9.1 days
Plasmodium falciparum [10]
  IC50: 0.062 µg/mL (≈ 0.174 µM)
Plasmodium berghei [2]
  increase in mean survival time: 3.5 days
Plasmodium berghei [3]
  increase in mean survival time: 0.1 days
Mus musculus [5]
  increase in mean survival time: 1.7 days

## C/C(=N\N=C(/S)N(C)C)c1cccc[n+]1[O-]
Mus musculus [13]
  increase in mean survival time: 2.3 days
Mus musculus [9]
  increase in mean survival time: 6.9 days
Plasmodium falciparum [10]
  IC50: 0.054 µg/mL (≈ 0.227 µM)
Plasmodium falciparum [11]
  IC50: 0.078 µg/mL (≈ 0.327 µM)
Mus musculus [14]
  increase in mean survival time: Toxic
Mus musculus [15]
  increase in mean survival time: 4.2 days
Mus musculus [5]
  increase in mean survival time: 0.7 days

## CCOC(=O)N1CCN(/C(S)=N/N=C(\C)c2cccc[n+]2[O-])CC1
Mus musculus [16]
  increase in mean survival time: Cures
Mus musculus [8]
  increase in mean survival time: Toxic
Mus musculus [14]
  increase in mean survival time: Toxic
Mus musculus [12]
  increase in mean survival time: Cures
Plasmodium berghei [3]
  increase in mean survival time: 4.7 days

## C/C(=N\N=C(/S)N1CC(C)OC(C)C1)c1cccc[n+]1[O-] (stereo not drawn)
Plasmodium falciparum [10]
  IC50: 0.041 µg/mL (≈ 0.133 µM)
Plasmodium berghei [2]
  increase in mean survival time: 6.1 days
Plasmodium falciparum [11]
  IC50: 0.046 µg/mL (≈ 0.149 µM)
Plasmodium berghei [3]
  increase in mean survival time: 4.9 days
Mus musculus [4]
  cures (mice cured): Cures
Mus musculus [5]
  increase in mean survival time: 6.1 days

## CC(N/N=C(\S)N1CCCC1)c1cccc[n+]1[O-] (stereo not drawn)
Mus musculus [9]
  increase in mean survival time: 1.6 days
Plasmodium berghei [2]
  increase in mean survival time: 0 days
Plasmodium berghei [3]
  increase in mean survival time: 0.8 days

## C/C(=N\N=C(/S)N1CCCC(C)C1)c1cccc[n+]1[O-] (stereo not drawn)
Mus musculus [6]
  increase in mean survival time: 1.4 days
Plasmodium falciparum [10]
  IC50: 0.039 µg/mL (≈ 0.133 µM)
Plasmodium berghei [2]
  increase in mean survival time: 4.7 days
Plasmodium falciparum [11]
  IC50: 0.051 µg/mL (≈ 0.174 µM)
Plasmodium berghei [3]
  increase in mean survival time: 1.5 days
Mus musculus [4]
  cures (mice cured): Cures
Mus musculus [5]
  increase in mean survival time: 1.6 days

## C/C(=N\N=C(/S)N1CCCCCC1)c1cccc[n+]1[O-]
Mus musculus [9]
  increase in mean survival time: 7.1 days
Mus musculus [6]
  increase in mean survival time: 4.9 days
Plasmodium berghei [2]
  increase in mean survival time: 3.1 days
Plasmodium berghei [3]
  increase in mean survival time: 0.9 days
Mus musculus [5]
  increase in mean survival time: 0.7 days

## C/C(=N\N=C(/S)N1CCSCC1)c1cccc[n+]1[O-]
Mus musculus [9]
  increase in mean survival time: 1.5 days
Plasmodium falciparum [10]
  IC50: 0.044 µg/mL (≈ 0.148 µM)
Plasmodium berghei [2]
  increase in mean survival time: 0.9 days
Plasmodium berghei [3]
  increase in mean survival time: 0.1 days

## C/C(=N\N=C(/S)N1CC2CCC(CC2)C1)c1cccc[n+]1[O-]
Mus musculus [6]
  increase in mean survival time: 4.9 days
Plasmodium falciparum [10]
  IC50: 0.086 µg/mL (≈ 0.27 µM)
Plasmodium berghei [2]
  increase in mean survival time: 1.1 days
Plasmodium falciparum [11]
  IC50: 0.083 µg/mL (≈ 0.261 µM)
Plasmodium berghei [3]
  increase in mean survival time: -0.7 days
Mus musculus [4]
  cures (mice cured): Cures
Mus musculus [5]
  increase in mean survival time: 0.1 days
